Laboratory results as given in ChEMBL document CHEMBL4138058, “Design and synthesis of novel selective estrogen receptor degradation inducers based on the diphenylheptane skeleton” (Medchemcomm, 2017).

What was measured:
Assay type in all cases: cell-based
[1] = target: T1, Estrogen receptor (Homo sapiens) (UniProt P03372); assay: Downregulation of ERalpha expression in human MCF7 cells at 3 uM after 6 hrs by Western blot method relative to lamin B
T1 sequence (whole entry): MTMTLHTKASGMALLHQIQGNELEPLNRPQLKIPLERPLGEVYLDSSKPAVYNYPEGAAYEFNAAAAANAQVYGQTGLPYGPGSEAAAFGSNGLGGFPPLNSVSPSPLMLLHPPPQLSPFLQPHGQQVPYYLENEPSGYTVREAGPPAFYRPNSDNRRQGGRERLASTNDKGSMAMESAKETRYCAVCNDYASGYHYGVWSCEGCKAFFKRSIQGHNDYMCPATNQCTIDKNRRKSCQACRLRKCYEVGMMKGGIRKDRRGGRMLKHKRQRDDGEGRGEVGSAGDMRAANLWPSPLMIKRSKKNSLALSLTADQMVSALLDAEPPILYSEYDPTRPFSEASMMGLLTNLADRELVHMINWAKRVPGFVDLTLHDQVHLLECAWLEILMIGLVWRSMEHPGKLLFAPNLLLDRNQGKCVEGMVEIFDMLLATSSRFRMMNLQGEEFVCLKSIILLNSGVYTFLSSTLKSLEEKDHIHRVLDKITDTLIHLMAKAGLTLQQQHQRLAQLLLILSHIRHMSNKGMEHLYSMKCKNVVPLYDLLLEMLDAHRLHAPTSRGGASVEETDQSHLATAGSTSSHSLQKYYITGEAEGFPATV
Procedure, shortened: (§1)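 MCF-7 cells kept in DMEM with 10% FBS, kanamycin and 10 μg/mL insulin, then exposed to compounds for 6 h. Lysates made in SDS buffer (0.1 M Tris-HCl pH 8.0, 10% glycerol, 1% SDS), boiled, BCA-normalized and run on SDS-PAGE. Blots probed with anti-ERα, AR, AhR or VDR and β-actin or lamin B. Chemiluminescence quantified as target/loading-protein ratio; means ± S.E., n=3.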

[2] = target: T2, Androgen receptor (Homo sapiens) (UniProt P10275); assay: Downregulation of androgen receptor expression in human MCF7 cells at 1 uM after 6 hrs by Western blot method relative to lamin B; procedure, shortened: as §1
T2 sequence (whole entry): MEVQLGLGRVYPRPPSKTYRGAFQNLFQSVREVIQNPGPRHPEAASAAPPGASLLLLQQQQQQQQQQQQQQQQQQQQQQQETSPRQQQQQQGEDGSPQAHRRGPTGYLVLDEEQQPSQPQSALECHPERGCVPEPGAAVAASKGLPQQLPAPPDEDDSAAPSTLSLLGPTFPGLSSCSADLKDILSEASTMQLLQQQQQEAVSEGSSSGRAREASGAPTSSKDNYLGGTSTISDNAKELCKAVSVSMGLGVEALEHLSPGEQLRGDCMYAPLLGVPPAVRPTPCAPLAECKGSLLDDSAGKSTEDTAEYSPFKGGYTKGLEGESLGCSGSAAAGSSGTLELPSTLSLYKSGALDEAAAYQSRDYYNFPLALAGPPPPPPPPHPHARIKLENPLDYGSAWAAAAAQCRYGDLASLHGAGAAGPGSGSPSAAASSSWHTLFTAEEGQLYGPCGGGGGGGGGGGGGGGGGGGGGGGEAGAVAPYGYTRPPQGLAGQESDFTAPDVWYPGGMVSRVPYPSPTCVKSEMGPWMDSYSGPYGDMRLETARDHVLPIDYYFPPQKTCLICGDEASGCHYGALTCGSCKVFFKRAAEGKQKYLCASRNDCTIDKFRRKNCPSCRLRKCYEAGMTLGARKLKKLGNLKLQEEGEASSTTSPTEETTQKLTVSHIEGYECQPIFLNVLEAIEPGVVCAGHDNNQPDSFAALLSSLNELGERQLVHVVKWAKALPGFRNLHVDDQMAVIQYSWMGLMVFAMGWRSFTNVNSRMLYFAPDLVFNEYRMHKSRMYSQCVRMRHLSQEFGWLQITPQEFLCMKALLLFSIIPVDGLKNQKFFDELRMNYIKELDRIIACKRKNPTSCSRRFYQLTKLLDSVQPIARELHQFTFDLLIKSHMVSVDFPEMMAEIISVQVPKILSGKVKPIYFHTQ

[3] = target: T1, Estrogen receptor (Homo sapiens); assay: Downregulation of ERalpha expression in human MCF7 cells at 10 uM after 6 hrs by Western blot method relative to beta-actin; procedure, shortened: as §1
Estrogen receptor = target: T3, Estrogen receptor (Homo sapiens, UniProt P03372); assay: Antagonist activity at GAL4-fused human ERalpha LBD expressed in HEK293 cells assessed as inhibition of 17beta-estradiol-induced transcriptional activation after 16 to 20 hrs by luciferase reporter gene assay
T3 sequence (P03372 whole entry): T1 sequence (whole entry)
Procedure, shortened: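 HEK293 cells grown in phenol red-free DMEM with 10% FBS at 37 °C, 5% CO2. Calcium phosphate co-transfection with GAL4-hERα LBD plasmid, MH100x4-tk-luciferase reporter and β-galactosidase normalization plasmid. Compounds added 8 h post-transfection with 0.3 nM 17β-estradiol; harvested 16–20 h later. Luciferase normalized to β-galactosidase; means of triplicate assays.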

[4] = target: T1, Estrogen receptor (Homo sapiens); assay: Downregulation of ERalpha expression in human MCF7 cells at 1 uM after 6 hrs in presence of proteasome inhibitor MG132 by Western blot method relative to lamin B; procedure, shortened: as §1
[5] = target: T2, Androgen receptor (Homo sapiens); assay: Downregulation of androgen receptor expression in human MCF7 cells at 10 uM after 6 hrs by Western blot method relative to lamin B; procedure, shortened: as §1
[6] = target: T4, Vitamin D3 receptor (Homo sapiens) (UniProt P11473); assay: Downregulation of VDR expression in human MCF7 cells at 3 uM after 6 hrs by Western blot method relative to lamin B; procedure, shortened: as §1
T4 sequence (whole entry): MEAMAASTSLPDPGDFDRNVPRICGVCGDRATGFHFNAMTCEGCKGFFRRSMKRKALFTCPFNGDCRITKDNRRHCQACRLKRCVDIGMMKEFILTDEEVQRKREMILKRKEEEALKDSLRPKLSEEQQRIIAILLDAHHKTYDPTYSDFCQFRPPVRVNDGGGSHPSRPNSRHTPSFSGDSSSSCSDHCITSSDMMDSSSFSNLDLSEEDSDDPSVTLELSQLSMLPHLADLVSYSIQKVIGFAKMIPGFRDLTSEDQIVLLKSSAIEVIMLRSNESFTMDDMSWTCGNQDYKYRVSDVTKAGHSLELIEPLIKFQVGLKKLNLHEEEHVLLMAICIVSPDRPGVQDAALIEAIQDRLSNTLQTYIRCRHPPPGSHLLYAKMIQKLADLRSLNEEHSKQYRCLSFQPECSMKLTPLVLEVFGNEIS

[7] = target: T4, Vitamin D3 receptor (Homo sapiens); assay: Downregulation of VDR expression in human MCF7 cells at 1 uM after 6 hrs in presence of proteasome inhibitor MG132 by Western blot method relative to lamin B; procedure, shortened: as §1
[8] = target: T1, Estrogen receptor (Homo sapiens); assay: Downregulation of ERalpha expression in human MCF7 cells at 3 uM after 6 hrs by Western blot method relative to beta-actin; procedure, shortened: as §1
[9] = target: T4, Vitamin D3 receptor (Homo sapiens); assay: Downregulation of VDR expression in human MCF7 cells at 1 uM after 6 hrs by Western blot method relative to lamin B; procedure, shortened: as §1
[10] = target: T2, Androgen receptor (Homo sapiens); assay: Downregulation of androgen receptor expression in human MCF7 cells at 3 uM after 6 hrs in presence of proteasome inhibitor MG132 by Western blot method relative to lamin B; procedure, shortened: as §1

## CCCCCCCCCCNCCOc1ccc(C(CCC)(CCC)c2ccc(O)c(C)c2)cc1C
[1]
  Activity: 47 to 59%
[2]
  Activity: 94%
[3]
  Activity: 44%
Estrogen receptor
  IC50: 45 nM
[4]
  Activity: 117%
[5]
  Activity: 98%
[6]
  Activity: 99%
[7]
  Activity: 98%
[8]
  Activity: 57%
[9]
  Activity: 100%
[10]
  Activity: 78%
